Where “and” joins values, the source holds several entries; their conditions need not be identical. Equal entries are not always repeated. Calls of active or inactive are those of the source. The calls are words filed in the database; no cut-off is given here.
What was measured:
Rattus norvegicus [1] = experiment: Drug discrimination effect of compound in rats, expressed as percent of rats choosing the cocaine lever at dose 0.56 mg/kg (ip); assay type: functional
Mus musculus [2] = organism: Mus musculus; experiment: Hour 1 ratio to cocaine was determined for locomotor activity in mice; assay type: functional
Mus musculus [3] = experiment: Percent change from vehicle in locomotor activity in mice at 0.1 mg/kg (ip) in 1 h; assay type: functional
Mus musculus [4] = experiment: Percent change in locomotor activity in mice at 1 mg/kg i.p. in 4 h.; assay type: functional; details: route intraperitoneal
In short: (§1)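 Mice habituated 1/2 h to photocell activity chambers, then injected ip with compound homogenized in 0.5% methyl cellulose (10 mL/kg); vehicle controls; N = 5 or 6 per dose. Photobeam interruptions recorded in 10-min bins for 4 h, grouped into 1-h bins; one-way ANOVA with Newman-Keuls post hoc test (p < 0.05).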

Mus musculus [5] = experiment: Percent change from vehicle in locomotor activity in mice at 0.3 mg/kg (ip) in 2 h; assay type: functional
Mus musculus [6] = experiment: Percent change from vehicle in locomotor activity in mice at 0.3 mg/kg (ip) in 4 h; assay type: functional
Rattus norvegicus [7] = experiment: Drug discrimination effect of compound in rats, expressed as percent of rats choosing the cocaine lever at dose 0.3 mg/kg (ip); assay type: functional
Mus musculus [8] = experiment: Percent change in locomotor activity in mice at 1 mg/kg i.p. in 1 h.; assay type: functional; details: route intraperitoneal
[9] = target: T1, Sodium-dependent serotonin transporter (Rattus norvegicus, UniProt P31652); experiment: Binding affinity towards serotonin transporter 5-HTT was determined using [3H]paroxetine radioligand.
In short: (§2)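 Competition binding at the 5-HTT with 0.2 nM [3H]paroxetine (final concentration). Other procedures follow earlier published methods.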

[10] = target: T1, Sodium-dependent serotonin transporter; experiment: Inhibitory concentration required to inhibit serotonin transporter 5-HTT was determined by using [3H]paroxetine radioligand; in short: as §2
Mus musculus [11] = experiment: Percent change from vehicle in locomotor activity in mice at 0.1 mg/kg (ip) in 4 h; assay type: functional
[12] = target: T2, Norepinephrine transporter (Rattus norvegicus, UniProt Q9WTR4); experiment: Binding affinity towards norepinephrine transporter was determined using [3H]nisoxetine radioligand.
In short: (§3)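 Competition binding at the NET with 0.5 nM [3H]nisoxetine (final concentration). Other procedures follow earlier published methods.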

Rattus norvegicus [13] = experiment: Effective dose for drug discrimination effect in rat (ip); assay type: functional
In short: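 Cocaine-trained rat drug discrimination, FR10, 10-min sessions. Compound in 0.5% methyl cellulose given ip 15 min before session, usually to 7-8 rats per dose. Doses were raised from ≤20% to ≥80% cocaine-lever choice, capped at 30 mg/kg, >50% loss of pressing, or side effects.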

Mus musculus [14] = experiment: Percent change from vehicle in locomotor activity in mice at 0.3 mg/kg (ip) in 3 h; assay type: functional
Mus musculus [15] = experiment: Percent change locomotor activity in mice at 1 mg/kg i.p. in 3 h.; assay type: functional; details: route intraperitoneal; in short: as §1
Mus musculus [16] = experiment: Percent change in locomotor activity in mice at 1 mg/kg i.p. in 2 h.; assay type: functional; details: route intraperitoneal; in short: as §1
Mus musculus [17] = experiment: Percent change from vehicle in locomotor activity in mice at 0.1 mg/kg (ip) in 2 h; assay type: functional
Mus musculus [18] = organism: Mus musculus; experiment: Effective dose for locomotor activity in mice in the peak hour.; assay type: functional
Mus musculus [19] = experiment: Percent change from vehicle in locomotor activity in mice at 0.3 mg/kg (ip) in 1 h; assay type: functional
Rattus norvegicus [20] = experiment: Drug discrimination effect of compound in rats, expressed as percent of rats choosing the cocaine lever at dose 1 mg/kg (ip); assay type: functional
[21] = target: Sodium-dependent dopamine transporter (Rattus norvegicus, UniProt P23977); experiment: Inhibitory concentration required to inhibit dopamine transporter DAT was determined by using [3H]WIN-35428 radioligand
In short: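 Competition binding at the DAT with 0.5 nM [3H]WIN35,428 (final concentration). Other procedures follow earlier published methods.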

Mus musculus [22] = experiment: Percent change from vehicle in locomotor activity in mice at 0.1 mg/kg (ip) in 3 h; assay type: functional
[23] = target: T2, Norepinephrine transporter; experiment: Inhibition of norepinephrine transporter (NET) determined using [3H]nisoxetine radioligand.; in short: as §3
Mus musculus [24] = experiment: Percent change in locomotor activity in mice at 3 mg/kg i.p. in 2 h.; assay type: functional; details: route intraperitoneal; in short: as §1
Mus musculus [25] = experiment: Percent change in locomotor activity in mice at 3 mg/kg i.p. in 3 h.; assay type: functional; details: route intraperitoneal; in short: as §1
Rattus norvegicus [26] = experiment: Drug discrimination effect of compound in rats, expressed as percent of rats choosing the cocaine lever at dose 0.17 mg/kg (ip); assay type: functional
Mus musculus [27] = experiment: Percent change in locomotor activity in mice at 3 mg/kg i.p. in 4 h.; assay type: functional; details: route intraperitoneal; in short: as §1
Rattus norvegicus [28] = experiment: Drug discrimination effect of compound in rats, expressed as percent of rats choosing the cocaine lever at dose 0.1 mg/kg (ip); assay type: functional
Mus musculus [29] = experiment: Percent change in locomotor activity in mice at 3 mg/kg i.p. in 1 h.; assay type: functional; details: route intraperitoneal; in short: as §1
Mus musculus [30] = experiment: Percent change from vehicle in locomotor activity in mice at 30 mg/kg (ip) in 4 h; assay type: functional
Rattus norvegicus [31] = experiment: Drug discrimination effect of compound in rats, expressed as percent of rats choosing the cocaine lever at dose 30 mg/kg (ip); assay type: functional
Rattus norvegicus [32] = experiment: Drug discrimination effect of compound in rats, expressed as percent of rats choosing the cocaine lever at dose 3 mg/kg (ip); assay type: functional
Mus musculus [33] = experiment: Percent change from vehicle in locomotor activity in mice at 30 mg/kg (ip) in 1 h; assay type: functional
Mus musculus [34] = experiment: Percent change from vehicle in locomotor activity in mice at 10 mg/kg (ip) in 2 h; assay type: functional
Mus musculus [35] = experiment: Percent change from vehicle in locomotor activity in mice at 10 mg/kg (ip) in 4 h; assay type: functional
Mus musculus [36] = experiment: Percent change from vehicle in locomotor activity in mice at 10 mg/kg (ip) in 1 h; assay type: functional
Mus musculus [37] = experiment: Percent change from vehicle in locomotor activity in mice at 30 mg/kg (ip) in 3 h; assay type: functional
Mus musculus [38] = experiment: Percent change from vehicle in locomotor activity in mice at 10 mg/kg (ip) in 3 h; assay type: functional
Rattus norvegicus [39] = experiment: Drug discrimination effect of compound in rats, expressed as percent of rats choosing the cocaine lever at dose 10 mg/kg (ip); assay type: functional
Mus musculus [40] = experiment: Percent change from vehicle in locomotor activity in mice at 30 mg/kg (ip) in 2 h; assay type: functional
Mus musculus [41] = organism: Mus musculus; experiment: Effective dose was evaluated for locomotor activity in mice in the peak hour; No stimulation; assay type: functional, organism-based

T2 sequence (Q9WTR4 whole entry): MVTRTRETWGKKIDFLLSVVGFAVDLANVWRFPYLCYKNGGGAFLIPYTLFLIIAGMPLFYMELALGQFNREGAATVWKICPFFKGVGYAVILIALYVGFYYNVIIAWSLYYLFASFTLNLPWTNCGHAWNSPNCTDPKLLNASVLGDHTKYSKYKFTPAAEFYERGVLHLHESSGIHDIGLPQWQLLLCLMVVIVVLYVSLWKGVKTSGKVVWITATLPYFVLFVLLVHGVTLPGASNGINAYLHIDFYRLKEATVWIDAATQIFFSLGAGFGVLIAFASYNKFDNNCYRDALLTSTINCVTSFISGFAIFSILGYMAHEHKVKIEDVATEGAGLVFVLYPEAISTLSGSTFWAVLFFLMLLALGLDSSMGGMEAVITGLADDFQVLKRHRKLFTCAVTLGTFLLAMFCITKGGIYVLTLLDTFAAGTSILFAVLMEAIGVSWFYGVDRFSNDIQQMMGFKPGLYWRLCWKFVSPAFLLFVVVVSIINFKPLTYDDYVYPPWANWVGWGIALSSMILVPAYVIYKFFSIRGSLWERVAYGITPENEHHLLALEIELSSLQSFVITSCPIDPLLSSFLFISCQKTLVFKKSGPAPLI
T1 sequence (P31652 whole entry): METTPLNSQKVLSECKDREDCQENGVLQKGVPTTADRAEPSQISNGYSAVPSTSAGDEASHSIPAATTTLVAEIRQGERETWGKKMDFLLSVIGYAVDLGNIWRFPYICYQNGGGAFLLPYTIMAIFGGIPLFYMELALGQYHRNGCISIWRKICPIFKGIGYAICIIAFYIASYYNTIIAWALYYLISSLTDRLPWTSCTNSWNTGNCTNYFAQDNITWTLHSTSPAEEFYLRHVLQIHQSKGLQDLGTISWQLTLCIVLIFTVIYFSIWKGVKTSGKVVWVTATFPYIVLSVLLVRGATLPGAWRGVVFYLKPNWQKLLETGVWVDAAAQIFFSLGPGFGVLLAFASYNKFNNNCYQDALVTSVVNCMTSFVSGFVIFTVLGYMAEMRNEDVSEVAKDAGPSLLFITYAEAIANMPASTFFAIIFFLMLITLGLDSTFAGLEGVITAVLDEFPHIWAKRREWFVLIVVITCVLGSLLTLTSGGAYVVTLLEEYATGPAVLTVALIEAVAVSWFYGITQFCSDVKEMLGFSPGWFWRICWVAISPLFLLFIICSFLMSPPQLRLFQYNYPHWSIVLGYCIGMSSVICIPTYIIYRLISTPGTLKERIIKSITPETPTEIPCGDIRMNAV
Sodium-dependent dopamine transporter, sequence (P23977 whole entry): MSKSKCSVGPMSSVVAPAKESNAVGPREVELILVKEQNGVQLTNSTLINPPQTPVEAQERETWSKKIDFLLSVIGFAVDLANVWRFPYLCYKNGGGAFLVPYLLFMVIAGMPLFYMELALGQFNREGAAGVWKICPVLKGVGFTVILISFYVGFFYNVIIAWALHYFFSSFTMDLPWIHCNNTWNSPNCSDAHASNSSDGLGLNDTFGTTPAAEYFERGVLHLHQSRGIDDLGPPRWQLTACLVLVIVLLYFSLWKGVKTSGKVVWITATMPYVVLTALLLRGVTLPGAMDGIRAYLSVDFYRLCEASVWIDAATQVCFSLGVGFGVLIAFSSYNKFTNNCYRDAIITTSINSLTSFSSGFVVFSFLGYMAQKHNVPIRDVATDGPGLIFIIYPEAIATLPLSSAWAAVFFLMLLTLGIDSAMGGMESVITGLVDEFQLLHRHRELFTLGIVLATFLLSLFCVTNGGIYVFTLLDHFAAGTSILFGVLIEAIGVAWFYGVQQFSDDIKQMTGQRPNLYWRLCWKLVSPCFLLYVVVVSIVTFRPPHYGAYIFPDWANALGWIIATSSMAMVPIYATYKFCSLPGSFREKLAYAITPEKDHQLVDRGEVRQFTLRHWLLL

SMILES | Change (Mus musculus [4]) [%] | Change (Mus musculus [5]) [%] | Change (Mus musculus [6]) [%] | Drug discrimination effect (Rattus norvegicus [7]) [%] | Change (Mus musculus [8]) [%] | Ki [9] [nM] | IC50 [10] [nM] | Ki [12] [nM] | ED50 (Rattus norvegicus [13]) [mg/kg] | Change (Mus musculus [14]) [%] | Change (Mus musculus [15]) [%] | Change (Mus musculus [16]) [%] | ED50 (Mus musculus [18]) [mg/kg] | Change (Mus musculus [19]) [%] | Drug discrimination effect (Rattus norvegicus [20]) [%] | IC50 [21] [nM] | IC50 [23] [nM] | Change (Mus musculus [24]) [%] | Change (Mus musculus [25]) [%] | Change (Mus musculus [27]) [%] | also measured
CCc1cc(C2C(c3ccc(Cl)cc3)CC3CCC2N3C)on1 (configuration not stated) | 778 | 505 | 208 | 0 | 954 | 281 | 3090 | 72 | 0.48 | 224 | 1708 | 1900 | 0.4 | 284 | 71 | 0.5 | 120 |  |  |  | Drug discrimination effect (Rattus norvegicus [1]): 75%; Ratio (Mus musculus [2]): 2.1; Change (Mus musculus [3]): 82%; Change (Mus musculus [11]): 103%; Change (Mus musculus [17]): 224%; Change (Mus musculus [22]): 184%
CN1C2CCC1C(c1ccno1)C(c1ccc(Cl)cc1)C2 (configuration not stated) | 182 | 86 | -20 | 63 | 186 | 8.2 | 91 | 52 | 0.41 | 70 | 345 | 284 | 1.2 | 57 | 100 | 0.77 | 87 | 137 | -40 | -71 | Drug discrimination effect (Rattus norvegicus [1]): 25%; Ratio (Mus musculus [2]): 1.1; Drug discrimination effect (Rattus norvegicus [26]): 29%; Drug discrimination effect (Rattus norvegicus [28]): 13%; Change (Mus musculus [29]): 486%
Cc1ccc(C2CC3CCC(C2c2ccno2)N3C)cc1 (configuration not stated) | -32 | -12 | -28 | 83 | 319 | 38 | 414 |  | 0.19 | 136 | 48 | 214 | 1 | -13 | 100 | 1.37 |  | 666 | 571 | 125 | Drug discrimination effect (Rattus norvegicus [26]): 43%; Drug discrimination effect (Rattus norvegicus [28]): 0%; Change (Mus musculus [29]): 698%
Cc1ccc(C2CC3CCC(C2c2cc(-c4ccc(Cl)cc4)no2)N3C)cc1 (configuration not stated) |  | -20 | 45 |  | 5 |  | > 100000 | 3990 |  | -58 | 33 |  |  | -35 | 0 | 8.74 | 6980 | 39 | 7 | -1 | Change (Mus musculus [30]): 52%; Change (Mus musculus [4]; 1 mg/kg): 24% and 27%; Drug discrimination effect (Rattus norvegicus [31]): 0%; Drug discrimination effect (Rattus norvegicus [32]): 13%; Change (Mus musculus [33]): -26%; Change (Mus musculus [34]): -3%; Change (Mus musculus [35]): -20%; Change (Mus musculus [29]): 30%; Change (Mus musculus [36]): -1%; Change (Mus musculus [37]): 79%; Change (Mus musculus [38]): -45%; Drug discrimination effect (Rattus norvegicus [39]): 0%; Change (Mus musculus [40]): 38%; ED50 (Mus musculus [41]): inactive

— ChEMBL document CHEMBL1148376, “Synthesis, monoamine transporter binding properties, and behavioral pharmacology of a series of 3beta-(substituted phenyl)-2beta-(3'-substituted isoxazol-5-yl)tropanes” (J Med Chem, 2004)
